# Measured values from ChEMBL document CHEMBL3091309, “A CD4 mimic as an HIV entry inhibitor: pharmacokinetics” (Bioorg Med Chem, 2013).
# Key:
# [1] = Adsorption in rhesus monkey blood cells assessed as YYA-021 level at 1 mg/ml after 2 hrs by HPLC analysis; type: ADME, cell-based, Macaca mulatta
# How it was run: (§1)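 Macaque whole blood (1.0 mL) spiked with 2-HCl in saline (5 mg/mL stock, 0.25 mL), incubated 37°C for 0, 1 or 2 h. Plasma and blood cells separated by centrifugation; cells brought to 1.0 mL with PBS, and an aliquot sonicated. In the re-addition arm, plasma was added to 1 h cells and incubated 1 h more. MeOH-extracted supernatants, phenol internal standard 600 µg/mL final, analyzed by HPLC.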
# [2] = Adsorption in rhesus monkey blood cells assessed as YYA-021 level at 1 mg/ml after 1 hr followed by plasma addition by HPLC analysis; type: ADME, cell-based, Macaca mulatta; how it was run: as §1
# Plasma [3] = test: Adsorption in rhesus monkey plasma assessed as YYA-021 level at 1 mg/ml preincubated for 1 hr followed by plasma addition measured after 1 hr by HPLC analysis; type: ADME, cell-free, Macaca mulatta; how it was run: as §1
# Plasma [4] = test: Adsorption in rhesus monkey plasma assessed as YYA-021 level at 1 mg/ml after 1 hr followed by plasma addition by HPLC analysis; type: ADME, cell-free, Macaca mulatta; how it was run: as §1
# [5] = Adsorption in rhesus monkey blood cells assessed as YYA-021 level at 1 mg/ml after 1 hr by HPLC analysis; type: ADME, cell-based, Macaca mulatta; how it was run: as §1
# Plasma [6] = test: Adsorption in rhesus monkey plasma assessed as YYA-021 level at 1 mg/ml after 1 hr by HPLC analysis; type: ADME, cell-free, Macaca mulatta; how it was run: as §1
# [7] = Adsorption in rhesus monkey blood cells assessed as YYA-021 level at 1 mg/ml measured immediately by HPLC analysis; type: ADME, cell-based, Macaca mulatta; how it was run: as §1
# Plasma [8] = test: Plasma concentration in rhesus monkey at 13.4 mg/kg, iv measured immediately by HPLC analysis; type: ADME, organism-based, Macaca mulatta; set-up: dose 13.4 mg/kg, route intravenous; conditions: in vivo
# How it was run: (§2)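 Macaque given 70.6 mg 2-HCl in 30 mL 0.1 M sodium phosphate buffer with NaCl, pH 7.4, by cephalic vein injection. Blood (3.0 mL) taken at 0, 0.5, 1, 2, 4 and 24 h, and plasma stored at -80°C. Plasma extracted with MeOH and spiked with phenol (150 µg/mL final). Quantified by HPLC on a 20–35% CH3CN (0.1% TFA) gradient over 30 min.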
# Plasma [9] = test: Adsorption in rhesus monkey plasma at 1 mg/ml preincubated for 1 hr followed by plasma addition measured after 1 hr by HPLC analysis; type: ADME, cell-free, Macaca mulatta; how it was run: as §1
# Rattus norvegicus [10] = test: Toxicity in iv dosed Jcl:Sprague-Dawley rat assessed as renal and hepatic dysfunction; type: organism-based; conditions: in vivo
# [11] = Adsorption in rhesus monkey blood cells at 1 mg/ml after 2 hrs by HPLC analysis; type: ADME, cell-based, Macaca mulatta; how it was run: as §1
# Plasma [12] = test: Adsorption in rhesus monkey plasma at 1 mg/ml after 2 hrs by HPLC analysis; type: ADME, cell-free, Macaca mulatta; how it was run: as §1
# [13] = Adsorption in rhesus monkey blood cells at 1 mg/ml after 1 hr followed by plasma addition by HPLC analysis; type: ADME, cell-based, Macaca mulatta; how it was run: as §1
# Plasma [14] = test: Adsorption in rhesus monkey plasma at 1 mg/ml after 1 hr followed by plasma addition by HPLC analysis; type: ADME, cell-free, Macaca mulatta; how it was run: as §1
# [15] = Adsorption in rhesus monkey blood cells at 1 mg/ml after 1 hr by HPLC analysis; type: ADME, cell-based, Macaca mulatta; how it was run: as §1
# Plasma [16] = test: Adsorption in rhesus monkey plasma at 1 mg/ml after 1 hr by HPLC analysis; type: ADME, cell-free, Macaca mulatta; how it was run: as §1
# [17] = Adsorption in rhesus monkey blood cells at 1 mg/ml measured immediately by HPLC analysis; type: ADME, cell-based, Macaca mulatta; how it was run: as §1
# Plasma [18] = test: Adsorption in rhesus monkey plasma at 1 mg/ml measured immediately by HPLC analysis; type: ADME, cell-free, Macaca mulatta; how it was run: as §1
# [19] = Plasma concentration in rhesus monkey at 13.4 mg/kg, iv after 24 hrs by HPLC analysis; type: ADME, organism-based, Macaca mulatta; set-up: dose 13.4 mg/kg, route intravenous; how it was run: as §2
# [20] = Plasma concentration in rhesus monkey at 13.4 mg/kg, iv after 4 hrs by HPLC analysis; type: ADME, organism-based, Macaca mulatta; set-up: dose 13.4 mg/kg, route intravenous; how it was run: as §2
# [21] = Plasma concentration in rhesus monkey at 13.4 mg/kg, iv after 1 hr by HPLC analysis; type: ADME, organism-based, Macaca mulatta; set-up: dose 13.4 mg/kg, route intravenous; how it was run: as §2
# [22] = Plasma concentration in rhesus monkey at 13.4 mg/kg, iv after 2 hrs by HPLC analysis; type: ADME, organism-based, Macaca mulatta; set-up: dose 13.4 mg/kg, route intravenous; how it was run: as §2
# [23] = Plasma concentration in rhesus monkey at 13.4 mg/kg, iv after 0.5 hrs by HPLC analysis; type: ADME, organism-based, Macaca mulatta; set-up: dose 13.4 mg/kg, route intravenous; how it was run: as §2
# Rhesus monkey [24] = test: Toxicity in iv dosed rhesus monkey; type: organism-based, Macaca mulatta; conditions: in vivo
# Rhesus monkey [25] = test: Toxicity in rhesus monkey assessed as prolonged PR interval in bradycardia at 70.6 mg, iv; type: organism-based, Macaca mulatta; conditions: in vivo
# Rhesus monkey [26] = test: Toxicity in rhesus monkey assessed as prolonged PR interval in electrocardiogram at 70.6 mg, iv; type: organism-based, Macaca mulatta; conditions: in vivo
# Rhesus monkey [27] = test: Toxicity in rhesus monkey assessed as mydriasis at 70.6 mg, iv; type: organism-based, Macaca mulatta; conditions: in vivo
# [28] = Plasma concentration in Jcl:Sprague-Dawley rat at 14 mg/kg, iv after 240 mins by HPLC analysis; type: ADME, organism-based; set-up: dose 14 mg/kg, route intravenous
# How it was run: (§3)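 6-week-old Jcl:SD rats given 2.5 mg 2-HCl in 1.0 mL saline by tail-vein injection. Tail-vein blood drawn at 15, 30, 45, 60, 120 and 240 min and centrifuged to plasma. Plasma stored at -80°C, mixed with phenol internal standard (62.5 µg/mL final), filtered and quantified by HPLC. Standard curve from peak-area ratio to phenol.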
# Plasma [29] = test: Adsorption in rhesus monkey plasma assessed as YYA-021 level at 1 mg/ml measured immediately by HPLC analysis; type: ADME, cell-free, Macaca mulatta; how it was run: as §1
# [30] = Plasma concentration in Jcl:Sprague-Dawley rat at 14 mg/kg, iv after 45 mins by HPLC analysis; type: ADME, organism-based; set-up: dose 14 mg/kg, route intravenous; how it was run: as §3
# [31] = Plasma concentration in Jcl:Sprague-Dawley rat at 14 mg/kg, iv after 60 mins by HPLC analysis; type: ADME, organism-based; set-up: dose 14 mg/kg, route intravenous; how it was run: as §3
# [32] = Plasma concentration in Jcl:Sprague-Dawley rat at 14 mg/kg, iv after 30 mins by HPLC analysis; type: ADME, organism-based; set-up: dose 14 mg/kg, route intravenous; how it was run: as §3
# [33] = Plasma concentration in Jcl:Sprague-Dawley rat at 14 mg/kg, iv after 15 mins by HPLC analysis; type: ADME, organism-based; set-up: dose 14 mg/kg, route intravenous; how it was run: as §3
# Rattus norvegicus [34] = test: Toxicity in Jcl:Sprague-Dawley rat assessed as change in body weight at 5 mg/kg, iv after 2 weeks relative to control; type: organism-based; set-up: dose 5 mg/kg, route intravenous; conditions: in vivo, 336 h
# [35] = Half life in rhesus monkey at 13.4 mg/kg, iv by HPLC analysis; type: ADME, organism-based, Macaca mulatta; set-up: dose 13.4 mg/kg, route intravenous; conditions: in vivo
# How it was run: (§4)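 Dosed by cephalic vein injection in 30 mL 0.1 M sodium phosphate buffer with NaCl, pH 7.4. Blood (3.0 mL) was drawn at 0, 0.5, 1, 2, 4 and 24 h. Plasma was separated and stored at -80°C, then MeOH-extracted. Supernatant was spiked with phenol internal standard (final 150 µg/mL) and filtered for HPLC, quantified against a peak-area-ratio calibration curve.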
# [36] = Volume of distribution in rhesus monkey at 13.4 mg/kg, iv after 24 hrs by HPLC analysis; type: ADME, organism-based, Macaca mulatta; set-up: dose 13.4 mg/kg, route intravenous; conditions: in vivo; how it was run: as §4
# [37] = Initial plasma concentration in rhesus monkey at 13.4 mg/kg, iv; type: ADME, organism-based, Macaca mulatta; set-up: dose 13.4 mg/kg, route intravenous; how it was run: as §4
# [38] = Initial plasma concentration in Jcl:Sprague-Dawley rat at 14 mg/kg, iv by HPLC analysis; type: ADME, organism-based; set-up: dose 14 mg/kg, route intravenous
# How it was run: (§5)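 Jcl:SD rats (6 weeks old) dosed iv via tail vein with 2.5 mg 2-HCl in 1.0 mL saline. Plasma sampled from 15 to 240 min and assayed by HPLC with phenol internal standard. Parameters derived from the plasma concentration–time course.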
# Rattus norvegicus [39] = test: Volume of distribution in Jcl:Sprague-Dawley rat at 14 mg/kg, iv by HPLC analysis; type: ADME, organism-based; set-up: dose 14 mg/kg, route intravenous; conditions: in vivo; how it was run: as §5
# [40] = Half life in Jcl:Sprague-Dawley rat at 2.5 mg, iv by HPLC analysis; conditions: in vivo
smiles,measurement,setting,value
Cc1ccc(NC(=O)C(=O)NC2CC(C)(C)NC(C)(C)C2)cc1.Cl,Activity,[1],61 µg/mL
same,Activity,[2],17.9 µg/mL
same,Activity,Plasma [3],46 µg/mL
same,Activity,Plasma [4],92.4 µg/mL
same,Activity,[5],67.2 µg/mL
same,Activity,Plasma [6],102 µg/mL
same,Activity,[7],64.2 µg/mL
same,Cp,Plasma [8],149 ng/mL
same,Activity,Plasma [9],51.2 µg/mL
same,MTD,Rattus norvegicus [10],2.5 mg
same,Activity,[11],68 µg/mL
same,Activity,Plasma [12],105 µg/mL
same,Activity,[13],19.9 µg/mL
same,Activity,Plasma [14],102.9 µg/mL
same,Activity,[15],74.8 µg/mL
same,Activity,Plasma [16],113.6 µg/mL
same,Activity,[17],71.5 µg/mL
same,Activity,Plasma [18],133.7 µg/mL
same,concentration at 24 h,[19],415 ng/mL
same,concentration at 4 h,[20],392 ng/mL
same,concentration at 1 h,[21],1260 ng/mL
same,concentration at 2 h,[22],1090 ng/mL
same,concentration at 0.5 h,[23],1330 ng/mL
same,MTD,Rhesus monkey [24],35.3 mg
same,Activity,Rhesus monkey [25],Toxic
same,Activity,Rhesus monkey [26],Toxic
same,Activity,Rhesus monkey [27],Toxic
same,concentration at 4 h,[28],1120 ng/mL
same,Activity,Plasma [29],120 µg/mL
same,concentration at 0.75 h,[30],1510 ng/mL
same,concentration at 1 h,[31],620 ng/mL
same,concentration at 0.5 h,[32],2100 ng/mL
same,concentration at 0.25 h,[33],6010 ng/mL
same,Activity,Rattus norvegicus [34],Non-toxic
Cc1ccc(NC(=O)C(=O)NC2CC(C)(C)NC(C)(C)C2)cc1,half-life,[35],98.4 min
same,Vd,[36],47.1 L
same,C0,[37],1500 ng/mL
same,C0,[38],17300 ng/mL
same,Vd,Rattus norvegicus [39],145 mL
same,half-life,[40],8.46 min
